TRPC4 block = inhibitors of mouse TRPC4 channel, primary screen, Fluo4 calcium, HEK293 TRPC4beta/mu-opioid cells. Short transient receptor potential channel 4 (Mus musculus), Q9QUQ5. DAMGO-evoked Fluo4 calcium flux; active compounds read low. B-score at 10 µM. 300,000 compounds, 0.39% hits. AID 2247, 2010;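 active means B-score over 3 SD under the library average, no early fluorescence shift, positive overall ratio signal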
Target sequence (Q9QUQ5 whole entry, looked up): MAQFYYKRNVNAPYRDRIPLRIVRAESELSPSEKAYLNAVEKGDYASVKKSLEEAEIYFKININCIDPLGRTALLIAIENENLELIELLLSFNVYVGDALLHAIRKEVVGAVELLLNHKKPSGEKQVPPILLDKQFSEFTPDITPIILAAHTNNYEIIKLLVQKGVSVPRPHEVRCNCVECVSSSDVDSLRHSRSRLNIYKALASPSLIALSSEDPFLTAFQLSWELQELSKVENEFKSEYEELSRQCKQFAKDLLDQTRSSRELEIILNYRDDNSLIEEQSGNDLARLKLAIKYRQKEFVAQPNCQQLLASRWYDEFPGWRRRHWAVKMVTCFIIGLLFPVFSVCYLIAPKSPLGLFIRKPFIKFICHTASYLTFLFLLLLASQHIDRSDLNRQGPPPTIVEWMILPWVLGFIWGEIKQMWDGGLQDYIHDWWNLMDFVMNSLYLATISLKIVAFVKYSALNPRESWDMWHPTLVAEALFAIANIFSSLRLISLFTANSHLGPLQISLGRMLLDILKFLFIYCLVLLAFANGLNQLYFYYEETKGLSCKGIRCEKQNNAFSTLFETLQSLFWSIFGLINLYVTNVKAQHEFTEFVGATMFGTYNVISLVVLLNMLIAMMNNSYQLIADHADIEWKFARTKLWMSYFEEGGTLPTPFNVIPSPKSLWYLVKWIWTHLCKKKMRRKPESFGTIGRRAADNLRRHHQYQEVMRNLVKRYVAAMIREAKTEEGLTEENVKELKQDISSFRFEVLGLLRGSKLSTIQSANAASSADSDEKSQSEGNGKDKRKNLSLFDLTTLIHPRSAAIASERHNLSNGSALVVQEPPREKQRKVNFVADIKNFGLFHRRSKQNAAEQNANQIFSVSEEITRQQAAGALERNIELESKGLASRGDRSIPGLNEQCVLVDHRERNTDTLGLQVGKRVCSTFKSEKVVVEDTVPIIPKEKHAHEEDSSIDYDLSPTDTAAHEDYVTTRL
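System: stable TRPC4beta/mu-opioid receptor HEK293 cells; Dosing: single-point compound dosing; Measured by: Fluo4 Ca2+ flux fluorescence; Read-out basis: per-well B score of integrated baseline-normalized Fluo4 ratio.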
Kir21 inh = inhibitors of mouse Kir2.1 inward-rectifier potassium channel; Inward rectifier potassium channel 2 (Mus musculus), P35561; HEK293-Kir2.1, FluxOR thallium flux fluorescence; active compounds read low; B-score at 10 µM; 310,000 compounds, 0.85% hits; AID 1672, 2009;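 active means fluorescence ratio B-score at or below minus 3 SD of library scores, with starting-brightness B-score within 2 SD, cut at about -4.2 in these data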;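 further: channel flux triggered by added potassium and thallium sulfate stimulus; B-score of peak minus minimum fluorescence over baseline after thallium stimulus; more negative B-score means stronger Kir2.1 block with less thallium influx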
TRPC6 inhibitor = mouse TRPC6 channel inhibitors, primary screen, cell-based, HEK293, membrane potential dye | ACh-evoked depolarization; active compounds read low | B-score at 10 µM | 310,000 compounds, 1.1% hits;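 active means B-score under library mean minus 3 SD, initial fluorescence not abnormally high, positive integrated signal ratio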;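 further: B-score derived from integrated fluorescence ratio over the kinetic read; more negative B-score means stronger inhibition of depolarization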
TRPC4 potent = positive allosteric modulators of TRPC4, primary screen, cell-based, mouse TRPC4beta, HEK293 mu-opioid, Fluo-4 calcium | DAMGO EC20, Fluo-4 Ca2+ flux; active compounds read high | AID 2227, 2009 | Short transient receptor potential channel 4 (Mus musculus), Q9QUQ5 | 310,000 compounds, 0.42% hits | B-score at 10 µM;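 active means B-score of calcium response area above 5 SD of library B-scores, with initial fluorescence ratio within 5 SD of library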;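 further: B-score of integrated fluorescence ratio over time as area under calcium response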
TRPC6 act = mouse TRPC6 channel activators, primary screen, cell-based, HEK293, membrane potential dye | Short transient receptor potential channel 6 (Mus musculus), Q61143 | HEK293-TRPC6 membrane potential dye fluorescence; active compounds read high | B-score at 10 µM | 310,000 compounds, 0.13% hits | AID 2550, 2010;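 active means B-score of the integrated fluorescence ratio above library mean plus 3 SD, and starting fluorescence ratio within library mean plus 5 SD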;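 further: higher score means more depolarization so channel activation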
TRPC4 act = activators of mouse TRPC4 channel, primary screen, Fluo4 calcium, HEK293 TRPC4beta/mu-opioid cells. Short transient receptor potential channel 4 (Mus musculus), Q9QUQ5. Fluo4 calcium fluorescence; active compounds read high. B-score at 10 µM. 310,000 compounds, 0.49% hits. AID 2237, 2010;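 active means B-score above 5 SD of library B-scores, and initial fluorescence ratio not above library mean plus 5 SD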;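 further: positive B-score marks a calcium rise read as TRPC4 activation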
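System – HEK293 cells stably co-expressing mouse TRPC4beta and mu-opioid receptor · Signal – Fluo4 calcium-sensitive dye fluorescence, kinetic, 1 Hz baseline · Benchmarks – buffer (low) and maximal DAMGO (high) · Read-out – B score of integrated fluorescence ratio per well · Incubation – dye loading 45 min room temperature, 110 s kinetic read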
* = called active by the depositor; i = inactive. Sampled rows, rich in hits. Any-hit rate of the full collection: about 3%.

SMILES	TRPC4 block	Kir21 inh	TRPC6 inhibitor	TRPC4 potent	TRPC6 act	TRPC4 act
c1ccc(-c2ncc(CN3CCN(c4ccccn4)CC3)[nH]2)cc1	-6*	1.43	i	i	i	i
S=C(NCCc1ccc(Cl)cc1)NC1CC1	i	2.38	i	i	i	i
COc1cccc(/C=C/C(=O)c2ccc(C)c([N+](=O)[O-])c2)c1	i	-5.75*	i	i	i	i
CC(C)OC(=O)CSc1nc(Cc2cccs2)nc2ccccc12	i	-4.41*	i	i	i	i
CN(CCC(=O)Nc1ccc(Cl)cc1)Cc1ccccc1	i	-1.73	i	i	i	126*
CCOc1ccc(-c2nc(CSCC(=O)NCc3ccco3)c(C)o2)cc1	i	-0.81	i	i	12.5*	i
COc1ccc(C2NCCc3c2[nH]c2ccccc32)cc1COc1ccc(F)cc1 (stereo not drawn)	i	-2.44	i	i	i	i
CC(C)OC(=O)c1c2nc3ccccc3nc2n2c1[nH]c(=O)c1ccccc12	i	-0.06	i	10*	i	i
CC(C)CNC(=S)N1CCN(c2nc3ccccc3s2)CC1	i	-0.09	i	i	i	i
CCOC(=O)C1(Cc2cccc(F)c2)CCN(Cc2cn(CC)nc2C)CC1	i	0.23	i	i	i	78*
COc1ccc(N(C)S(=O)(=O)c2cccc(C(=O)N3CCN(S(=O)(=O)c4ccc(C)cc4)CC3)c2)cc1	i	0.22	-8.27*	i	12*	i
Cc1ccc(N2CC(NC(=O)C3CC3)CC2=O)cc1 (stereo not drawn)	i	0.85	i	i	i	i
CCN1CCN(c2ccc(S(=O)(=O)N3CCOCC3)cc2NC(=O)c2ccccc2SC)CC1	i	-0.16	i	i	i	175*
Cc1ccc(S(=O)(=O)NCc2csc(-c3cccs3)n2)cc1	i	-1.43	i	i	i	i
COc1ccccc1CNS(=O)(=O)c1cc(C)ccc1OC	i	-5.64*	i	i	i	i
O=C(CCCN1C(=O)c2cccnc2C1=O)Nc1ccc(F)cc1Cl	i	-1.04	i	i	i	i
NS(=O)(=O)c1ccc(CNC(=O)Cc2c(F)cccc2Cl)cc1	i	1.11	i	i	i	i
CCSc1nc(-c2ccccc2)nc2c1CCCC2	i	-0.52	i	i	i	i
COCCOC(=O)/C(=C\c1cc(C(C)(C)C)c(O)c(C(C)(C)C)c1)C(C)=O	i	-5.38*	i	i	i	i
CCN(CC)CCOC(=O)c1cccc(OC)c1	i	-0.91	i	i	i	80*
COc1ccc(CCNC(=O)C(C)c2ccc([N+](=O)[O-])cc2)cc1 (stereo not drawn)	i	-4.55*	i	i	i	i
CN(C)C(CNC(=O)CNC(=O)Cc1cccc2ccccc12)c1ccccc1 (stereo not drawn)	i	-0.57	i	i	i	i
CC(=O)Nc1ccc(S(=O)(=O)N2CCC3(CC2)OCCO3)cc1	i	-0.38	i	i	i	i
CC(C)CN1CCN(Cc2cccn2-c2cccnc2)CC1CCO (stereo not drawn)	i	-1.84	i	i	i	i
C[C@H](NC(CCc1ccccc1)C(=O)O)C(=O)N1CCC[C@H]1C(=O)O (stereo partly drawn)	i	-0.1	i	i	i	55*
SMILES	TRPC4 block	Kir21 inh	TRPC6 inhibitor	TRPC4 potent	TRPC6 act	TRPC4 act
CCn1c2ccc(C)cc2c2nnc(NN)nc21	i	-1.27	i	i	i	i
Cc1ccc(C(C)C)c(OCCNCCc2ccccc2)c1	i	-9.89*	i	i	i	i
FC(F)(F)c1ccc(-c2noc(CN3CCCN(C4CCCCC4)CC3)n2)cc1	i	0.61	i	i	i	i
Cc1ccc(C(C)NC(=S)NCc2ccc(F)cc2)cc1C (stereo not drawn)	i	-11*	i	i	i	i
Cc1cc2ccccn2c1C(=O)c1nc(NCc2ccco2)ncc1Cl	i	1.04	i	13*	i	i
Cc1ccccc1S(=O)(=O)Oc1cccc2c(O)cccc12	i	-4.28*	i	i	i	i
CN(C)S(=O)(=O)c1ccc2nc(NC(=O)c3cccnc3)sc2c1	i	-0.16	i	i	i	i
O=C(NCc1ccco1)c1cc2cc(Br)ccc2o1	i	-1.37	i	i	i	i
Cc1ccccc1Cn1ccc(=NCc2ccccc2)cc1	i	-5.45*	i	i	i	i
O=C(CNc1ccc(Cl)cc1)c1ccc(Br)cc1	i	-0.04	i	i	i	i
Cc1nccc(-c2cccc(NC(=O)c3ccccc3Cl)c2)n1	i	-1.91	i	i	i	i
Cc1nc2ccc(C(=O)O)cc2c2c1CC(CN)O2 (stereo not drawn)	i	0.58	i	i	i	i
Cc1cccc(OCCCCCn2ccnc2)c1C	i	-1.34	i	i	i	69*
CN(C)Cc1ccccc1Sc1cccc2ccccc12	i	-5.35*	i	i	i	i
OC(CNCc1ccccc1)(c1ccccc1)c1ccccc1	i	-4.59*	i	i	i	i
CCOc1ccccc1NC(=O)Cc1coc2cc(C)ccc12	i	-5.01*	i	i	i	i
CCN1C(=NCc2cccc(Cl)c2)N[C@@H](c2cccc(F)c2)C(C(=O)OC)=C1C	i	-4.49*	i	i	i	i
O=C(NC(=S)N1CCCCC1)C12CC3CC(CC(C3)C1)C2	i	-2.68	i	i	i	i
CSc1ccc2c(c1)C(N1CCN(C)CC1)Cc1ccc(F)cc1S2 (stereo not drawn)	i	-3.06	i	i	i	i
CN(CC(=O)Nc1ccc(Cl)cc1)C(=O)CCc1ccccc1	i	-0.02	i	i	i	i
O=C(Nc1ccc(Nc2ccccc2)cc1)c1ccc(Br)o1	i	1.04	i	13*	i	i
